ChEMBL document CHEMBL5634116, “Strategies for developing retinoic acid receptor alpha-selective antagonists as novel agents for male contraception” (Eur J Med Chem, 2023)
Calls of active or inactive are those of the source. No cut-off for these calls is given here.

Legend:
Mus musculus [1] = test: Effect on spermatogenesis in CD-1 mouse assessed as sperm count at 5 mg/kg/day, po for 7 days measured on day 1 post-cessation of drug treatment by hemocytometry (reference value: 55.50 +/- 8.18 x 10^6No_unit); format: functional; conditions: time 8 day
[2] = biological target: T1, Retinoic acid receptor beta (Homo sapiens, UniProt P10826); test: Antagonist activity at recombinant human RAR-beta expressed in mammalian cells in presence of ATRA by luciferase reporter gene based transactivation assay; format: cell-based
T1 sequence (P10826 whole entry): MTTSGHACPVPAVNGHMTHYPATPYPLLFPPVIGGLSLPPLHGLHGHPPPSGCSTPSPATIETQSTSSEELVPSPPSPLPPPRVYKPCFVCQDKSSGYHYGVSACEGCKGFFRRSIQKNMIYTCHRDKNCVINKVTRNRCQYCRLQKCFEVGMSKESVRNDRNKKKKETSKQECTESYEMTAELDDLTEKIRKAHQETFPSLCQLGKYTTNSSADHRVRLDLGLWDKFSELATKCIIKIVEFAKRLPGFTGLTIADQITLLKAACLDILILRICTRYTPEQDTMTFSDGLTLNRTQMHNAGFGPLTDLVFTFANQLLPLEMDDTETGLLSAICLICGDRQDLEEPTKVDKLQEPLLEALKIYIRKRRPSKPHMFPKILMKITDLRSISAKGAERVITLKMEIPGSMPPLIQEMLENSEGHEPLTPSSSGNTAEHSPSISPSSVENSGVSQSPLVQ

[3] = Metabolic stability in CD-1 mouse intestinal microsomes assessed as compound remaining at 2 x 10^-6 M in presence of NADPH measured for 60 mins; format: ADME, Intestine, Microsome; conditions: dose 2 10^-6M, read-out: Stability
Outline: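 Male CD-1 mouse intestinal microsomes with NADPH, compound at 2.0 ×10−6 M, 60 min; percent parent remaining.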

[4] = Drug uptake in CD-1 mouse plasma at 10 mg/kg, po measured for 30 mins by LC-MS/MS analysis; format: ADME, organism-based; conditions: in vivo, 0.5 h
Outline: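 Male CD-1 mice, 6-8 weeks, single oral dose 10 mg/kg in 80% Carbitol/20% saline (1.75 mg/ml). Sets of 3 mice bled and euthanized at 5, 15, 30 min to 24 h; plasma frozen ≤ −20 °C, acetonitrile-precipitated with internal standard, analysed by isocratic LC-MS/MS against calibration standards. Mean ± S.D. of 3 animals.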

Mus musculus [5] = test: Effect on spermatogenesis in CD-1 mouse assessed as sperm count at 5 mg/kg/day, po for 7 days measured after 4 weeks post-cessation of drug treatment by hemocytometry; format: functional; conditions: time 5 weeks
Mus musculus [6] = test: Effect on spermatogenesis in CD-1 mouse assessed as abnormal epididymal sperm morphology at 5 mg/kg/day, po for 7 days measured after 4 weeks post-cessation of drug treatment by hematoxylin counter-staining based analysis; format: functional, organism-based; conditions: time 5.0 weeks
Mus musculus [7] = test: Effect on spermatogenesis in CD-1 mouse assessed as sperm count at 10 mg/kg/day, po for 2 weeks measured after 4 weeks post-cessation of drug treatment by hemocytometry (reference value: 50.30 +/- 5.90 x 10^6No_unit); format: functional; conditions: time 6 weeks
Mus musculus [8] = test: Effect on spermatogenesis in CD-1 mouse assessed as abnormality in spermatid translocation at 10 mg/kg/day, po for 2 weeks measured measured after 4 weeks post-cessation of drug treatment by hematoxylin counter-staining based analysis; format: functional, organism-based; conditions: time 6.0 weeks
Outline: (§1)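 CD1 males given 10 mg/kg/day orally for 2 weeks dissolved in 20% aqueous Kollisolv (n = 10 per time point); vehicle-only controls n = 5. Testes collected one day or 4 weeks after cessation, fixed in 4% paraformaldehyde or Bouin's, paraffin-embedded, PAS-stained with hematoxylin counterstain and tubules staged by bright-field microscopy.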

Mus musculus [9] = test: Effect on spermatogenesis in CD-1 mouse assessed as abnormality in spermatid release at 10 mg/kg/day, po for 2 weeks measured measured after 4 weeks post-cessation of drug treatment by hematoxylin counter-staining based analysis; format: functional, organism-based; conditions: time 6.0 weeks; outline: as §1
Mus musculus [10] = test: Effect on spermatogenesis in CD-1 mouse assessed as reduction in sperm count administered as Avicel formulation at 10 mg/kg/day, po for 28 days consecutively measured on day 1 post-cessation of drug treatment by hemocytometry relative to control; format: functional; set-up: scale not given: the % may be the effect or the level left; conditions: time 29 day

In the case of `Cc1ccc(C2=CC(C)(C)Oc3ccc(C(=O)Nc4ccc(C(=O)O)cc4)cc32)cc1`, the Activity (Mus musculus [1]) is reported as 24.5 10^6No_unit, the IC50 [2] is reported as greater than 3.3 µM and the remaining at 1 h, 2 µM [3] is reported as 100%. The Drug uptake [4] was “Active”, the Activity (Mus musculus [5]) was 54.9 10^6No_unit and the Activity (Mus musculus [6]) was “inactive”. The Activity (Mus musculus [7]) was 44.75 10^6No_unit, the Activity (Mus musculus [8]) was “inactive” and the Activity (Mus musculus [9]) was “inactive”. For the same compound, the Activity (Mus musculus [10]) was roughly 56%.
